Test results: ChEMBL document CHEMBL5058577, “EUbOPEN Chemogenomics Library 2 (Multiplex)” (2022)

Test system: HEK-293T
Test: Multiplex assay against HEK293T
Type: toxicity, cell-based
Conditions: human
Outline: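 Tubulin, mitochondrial-mass and membrane-permeability phenotypes are per cents of healthy-nucleus cells. Cells were gated by CellPathfinder machine learning into Hoechst high-intensity objects or normal cells, normal cells into healthy, pyknosed or fragmented nuclei, and pyknosed cells into mitotic or apoptotic. Before that, live cells stained at seeding with Hoechst33342, BioTracker Green Microtubule Cytoskeleton Dye, MitoTracker Red and Annexin V Alexa Fluor 680 were imaged on a CQ1 microscope at 37°C and 5% CO2 after compound addition.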

[1] = 12 h, 1 µM, compound concentration 1 uM, replicate 1
[2] = 12 h, 1 µM, compound concentration 1 uM, replicate 2
[3] = 12 h, 10 µM, compound concentration 10 uM, replicate 1
[4] = 12 h, 10 µM, compound concentration 10 uM, replicate 2
[5] = 24 h, 1 µM, compound concentration 1 uM, replicate 1
[6] = 24 h, 1 µM, compound concentration 1 uM, replicate 2
[7] = 24 h, 10 µM, compound concentration 10 uM, replicate 1
[8] = 24 h, 10 µM, compound concentration 10 uM, replicate 2
[9] = 48 h, 1 µM, compound concentration 1 uM, replicate 1
[10] = 48 h, 1 µM, compound concentration 1 uM, replicate 2
[11] = 48 h, 10 µM, compound concentration 10 uM, replicate 1
[12] = 48 h, 10 µM, compound concentration 10 uM, replicate 2

## S=C(NCCCc1c[nH]cn1)NCCCN(Cc1ccc(Cl)c(Cl)c1)c1ccc(Br)cn1
[1]
  Population Apoptotic (%): 39%
  Population Fragmented Nuclei (%): 8%
  Population Healthy Nuclei (%): 78%
  Population Hoechst High Intensity Objects (%): 17%
  Population Membrane Permeable-Phenotype (%): 0%
  Population Mitochondria Different-Phenotype (%): 50%
  Population Mitotic Cells (%): 60%
  Population Normal (%): 82%
  Population Pyknosed Nuclei (%): 13%
  Population Tubulin-Different-Phenotype (%): 36%
  Total Cell Count: 378
[2]
  Population Apoptotic (%): 53%
  Population Fragmented Nuclei (%): 5%
  Population Healthy Nuclei (%): 79%
  Population Hoechst High Intensity Objects (%): 6%
  Population Mitochondria Different-Phenotype (%): 58%
  Population Mitotic Cells (%): 46%
  Population Normal (%): 93%
  Population Pyknosed Nuclei (%): 14%
  Population Tubulin-Different-Phenotype (%): 35%
  Total Cell Count: 294
[3]
  Population Apoptotic (%): 90%
  Population Fragmented Nuclei (%): 4%
  Population Healthy Nuclei (%): 57%
  Population Hoechst High Intensity Objects (%): 33%
  Population Membrane Permeable-Phenotype (%): 0%
  Population Mitochondria Different-Phenotype (%): 77%
  Population Mitotic Cells (%): 9%
  Population Normal (%): 66%
  Population Pyknosed Nuclei (%): 38%
  Population Tubulin-Different-Phenotype (%): 78%
  Total Cell Count: 242
[4]
  Population Apoptotic (%): 77%
  Population Fragmented Nuclei (%): 8%
  Population Healthy Nuclei (%): 71%
  Population Hoechst High Intensity Objects (%): 19%
  Population Mitochondria Different-Phenotype (%): 84%
  Population Mitotic Cells (%): 22%
  Population Normal (%): 80%
  Population Pyknosed Nuclei (%): 19%
  Total Cell Count: 229
[5]
  Population Apoptotic (%): 39%
  Population Fragmented Nuclei (%): 10%
  Population Healthy Nuclei (%): 73%
  Population Hoechst High Intensity Objects (%): 22%
  Population Membrane Permeable-Phenotype (%): 0%
  Population Mitochondria Different-Phenotype (%): 45%
  Population Mitotic Cells (%): 60%
  Population Normal (%): 77%
  Population Pyknosed Nuclei (%): 16%
  Population Tubulin-Different-Phenotype (%): 32%
  Total Cell Count: 326
[6]
  Population Apoptotic (%): 41%
  Population Fragmented Nuclei (%): 9%
  Population Healthy Nuclei (%): 81%
  Population Hoechst High Intensity Objects (%): 13%
  Population Mitochondria Different-Phenotype (%): 48%
  Population Mitotic Cells (%): 58%
  Population Normal (%): 86%
  Population Pyknosed Nuclei (%): 9%
  Total Cell Count: 301
[7]
  Population Apoptotic (%): 85%
  Population Fragmented Nuclei (%): 11%
  Population Healthy Nuclei (%): 49%
  Population Hoechst High Intensity Objects (%): 48%
  Population Membrane Permeable-Phenotype (%): 1%
  Population Mitochondria Different-Phenotype (%): 75%
  Population Mitotic Cells (%): 14%
  Population Normal (%): 51%
  Population Pyknosed Nuclei (%): 39%
  Population Tubulin-Different-Phenotype (%): 78%
  Total Cell Count: 237
[8]
  Population Apoptotic (%): 82%
  Population Fragmented Nuclei (%): 16%
  Population Healthy Nuclei (%): 59%
  Population Hoechst High Intensity Objects (%): 39%
  Population Membrane Permeable-Phenotype (%): 0%
  Population Mitochondria Different-Phenotype (%): 82%
  Population Mitotic Cells (%): 17%
  Population Normal (%): 61%
  Population Pyknosed Nuclei (%): 23%
  Total Cell Count: 200
[9]
  Population Apoptotic (%): 47%
  Population Fragmented Nuclei (%): 14%
  Population Healthy Nuclei (%): 65%
  Population Hoechst High Intensity Objects (%): 36%
  Population Membrane Permeable-Phenotype (%): 3%
  Population Mitochondria Different-Phenotype (%): 38%
  Population Mitotic Cells (%): 52%
  Population Normal (%): 63%
  Population Pyknosed Nuclei (%): 19%
  Population Tubulin-Different-Phenotype (%): 29%
  Total Cell Count: 307
[10]
  Population Apoptotic (%): 36%
  Population Fragmented Nuclei (%): 17%
  Population Healthy Nuclei (%): 73%
  Population Hoechst High Intensity Objects (%): 27%
  Population Membrane Permeable-Phenotype (%): 0%
  Population Mitochondria Different-Phenotype (%): 32%
  Population Mitotic Cells (%): 63%
  Population Normal (%): 72%
  Population Pyknosed Nuclei (%): 9%
  Population Tubulin-Different-Phenotype (%): 19%
  Total Cell Count: 277
[11]
  Population Apoptotic (%): 84%
  Population Fragmented Nuclei (%): 23%
  Population Healthy Nuclei (%): 23%
  Population Hoechst High Intensity Objects (%): 75%
  Population Membrane Permeable-Phenotype (%): 0%
  Population Mitochondria Different-Phenotype (%): 86%
  Population Mitotic Cells (%): 15%
  Population Normal (%): 24%
  Population Pyknosed Nuclei (%): 52%
  Population Tubulin-Different-Phenotype (%): 53%
  Total Cell Count: 256
[12]
  Population Apoptotic (%): 75%
  Population Fragmented Nuclei (%): 21%
  Population Hoechst High Intensity Objects (%): 67%
  Population Mitochondria Different-Phenotype (%): 80%
  Population Mitotic Cells (%): 25%
  Population Normal (%): 32%
  Population Pyknosed Nuclei (%): 55%
  Population Tubulin-Different-Phenotype (%): 40%
  Total Cell Count: 203
